Assay results published in ChEMBL document CHEMBL4311977, “Design and synthesis of parthenolide and 5-fluorouracil conjugates as potential anticancer agents against drug resistant hepatocellular carcinoma” (Eur J Med Chem, 2019).
pIC50: −log10 of the molar value. Counter-ions that a name gives are not always drawn.

Tests used:
Bel-7402 = experiment: Antiproliferative activity against human Bel7402 incubated for 72 hrs by MTT assay; format: functional, cell-based; settings: Bel-7402, 72 h
In short: (§1)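 Bel-7402 and its 5-FU-resistant subline were kept in RPMI-1640 with 10% FBS and 1% penicillin/streptomycin at 37 °C under 5% CO2. Cells were seeded at 5000 per well and left for 12 h, then exposed to a concentration series for 72 h. MTT stock (5 mg/mL) was added for 4 h and the product dissolved in DMSO. OD was read at 570 nm and IC50 obtained by curve fitting.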

Bel7402/5-FU [1] = experiment: Antiproliferative activity against human Bel7402/5-FU incubated for 72 hrs by MTT assay; format: functional, cell-based; in short: as §1
Bel7402/5-FU [2] = experiment: Induction of apoptosis in human Bel7402/5-FU assessed as viable cells at 5 uM incubated for 48 hrs by annexinV-FITC/propidium iodide staining based flow cytometry (reference value: 96.9 %)
Bel7402/5-FU [3] = experiment: Induction of apoptosis in human Bel7402/5-FU assessed as necrotic cells at 5 uM incubated for 48 hrs by annexinV-FITC/propidium iodide staining based flow cytometry (reference value: 0.157 %)
Bel7402/5-FU [4] = experiment: Induction of apoptosis in human Bel7402/5-FU assessed as late apoptotic cells at 5 uM incubated for 48 hrs by annexinV-FITC/propidium iodide staining based flow cytometry (reference value: 0.945 %)
Bel7402/5-FU [5] = experiment: Induction of apoptosis in human Bel7402/5-FU assessed as early apoptotic cells at 5 uM incubated for 48 hrs by annexinV-FITC/propidium iodide staining based flow cytometry (reference value: 20.1 %)
[6] = Oral bioavailability in mouse at 100 mg/kg; format: ADME, organism-based; settings: in vivo
[7] = Oral bioavailability in canine at 100 mg/kg; format: ADME, organism-based, Canis lupus familiaris; settings: dog, in vivo

SMILES | pIC50 (Bel-7402) | pIC50 (Bel7402/5-FU [1]) | further results
C=C1C(=O)O[C@H]2[C@H]1CC/C(COC(=O)Cn1cc(F)c(=O)n(Cc3cc(F)ccc3F)c1=O)=C\CC[C@@]1(C)O[C@@H]21 | 5.51 | 5.34 | –
C=C1C(=O)O[C@H]2[C@H]1CC/C(COC(=O)CCC(=O)NCCCCCCNC(=O)Cn1cc(F)c(=O)n(Cc3ccccc3)c1=O)=C\CC[C@@]1(C)O[C@@H]21 | 4.74 | 4.79 | –
COc1cccc2c1C(=O)c1c(O)c3c(c(O)c1C2=O)C[C@@](O)(C(=O)CO)C[C@@H]3O[C@H]1C[C@H](N)[C@H](O)[C@H](C)O1 [DOXORUBICIN HYDROCHLORIDE] | – | 5.08 | –
C=C1C(=O)O[C@H]2[C@H]1CC/C(COC(=O)Cn1cc(F)c(=O)n(Cc3cccc(F)c3)c1=O)=C\CC[C@@]1(C)O[C@@H]21 | 5.60 | 5.43 | –
C=C1C(=O)O[C@H]2[C@H]1CC/C(COC(=O)Cn1cc(F)c(=O)n(Cc3ccccc3F)c1=O)=C\CC[C@@]1(C)O[C@@H]21 | 5.42 | 5.42 | –
C=C1C(=O)O[C@H]2[C@H]1CC/C(COC(=O)CCC(=O)N1CCN(C(=O)Cn3cc(F)c(=O)[nH]c3=O)CC1)=C\CC[C@@]1(C)O[C@@H]21 | < 4.70 | < 4.70 | –
C=C1C(=O)O[C@H]2[C@H]1CC/C(COC(=O)Cn1cc(F)c(=O)n(CCC)c1=O)=C\CC[C@@]1(C)O[C@@H]21 | 5.07 | 5.04 | –
C=C1C(=O)O[C@H]2[C@H]1CC/C(COC(=O)Cn1cc(F)c(=O)n(Cc3ccc(Cl)cc3)c1=O)=C\CC[C@@]1(C)O[C@@H]21 | 5.59 | 5.62 | –
C=C1C(=O)O[C@H]2[C@H]1CC/C(Cn1cc(Cn3cc(F)c(=O)n(Cc4ccccc4)c3=O)nn1)=C\CC[C@@]1(C)O[C@@H]21 | 5.04 | 5.05 | –
O=c1[nH]cc(F)c(=O)[nH]1 [FLUOROURACIL] | 5.13 | < 3.40 | viability at 5 µM (Bel7402/5-FU [2]): 27.4%; Activity (Bel7402/5-FU [3]): 2.164%; Activity (Bel7402/5-FU [4]): 0.073%; Activity (Bel7402/5-FU [5]): 1.85%
C=C1C(=O)O[C@H]2[C@H]1CC/C(COC(=O)Cn1cc(F)c(=O)n(Cc3ccc(F)cc3F)c1=O)=C\CC[C@@]1(C)O[C@@H]21 | 5.44 | 5.30 | –
C=C1C(=O)O[C@H]2[C@H]1CC/C(COC(=O)CCC(=O)NCCCCCCNC(=O)Cn1cc(F)c(=O)[nH]c1=O)=C\CC[C@@]1(C)O[C@@H]21 | < 4.70 | < 4.70 | –
C=C1C(=O)O[C@H]2[C@H]1CC/C(Cn1cc(Cn3cc(F)c(=O)[nH]c3=O)nn1)=C\CC[C@@]1(C)O[C@@H]21 | < 4.70 | < 4.70 | –
C=C1C(=O)O[C@H]2[C@H]1CC/C(COC(=O)Cn1cc(F)c(=O)n(Cc3ccccc3)c1=O)=C\CC[C@@]1(C)O[C@@H]21 | 5.40 | 5.37 | –
C=C1C(=O)O[C@@H]2C3O[C@]3(C)CC/C=C(\C)CC[C@@H]12 (stereo partly drawn) | 5.06 | 4.89 | viability at 5 µM (Bel7402/5-FU [2]): 94.3%; Activity (Bel7402/5-FU [3]): 1.29%; Activity (Bel7402/5-FU [4]): 2.52%; Activity (Bel7402/5-FU [5]): 1.75%
C=C1C(=O)O[C@H]2[C@H]1CC/C(COC(=O)CCC(=O)N1CCN(C(=O)Cn3cc(F)c(=O)n(Cc4ccccc4)c3=O)CC1)=C\CC[C@@]1(C)O[C@@H]21 | < 4.70 | < 4.70 | –
C=C1C(=O)O[C@H]2[C@H]1CC/C(Cn1cc(Cn3cc(F)c(=O)n(Cc4ccc(F)cc4)c3=O)nn1)=C\CC[C@@]1(C)O[C@@H]21 | 5.31 | 5.31 | –
C=C1C(=O)O[C@H]2[C@H]1CC/C(COC(=O)Cn1cc(F)c(=O)n(Cc3ccc(F)cc3)c1=O)=C\CC[C@@]1(C)O[C@@H]21 | 5.56 | – | –
C=C1C(=O)O[C@H]2[C@H]1CC/C(COC(=O)CCC(=O)OCn1cc(F)c(=O)[nH]c1=O)=C\CC[C@@]1(C)O[C@@H]21 | < 4.70 | < 4.70 | –
C=C1C(=O)O[C@H]2[C@H]1CC/C(COC(=O)Cn1cc(F)c(=O)n(Cc3c(F)cccc3F)c1=O)=C\CC[C@@]1(C)O[C@@H]21 | 5.35 | 5.30 | –
C=C1C(=O)O[C@H]2[C@H]1CC/C(COC(=O)Cn1cc(F)c(=O)n(Cc3ccc([N+](=O)[O-])cc3)c1=O)=C\CC[C@@]1(C)O[C@@H]21 | 5.39 | 5.36 | –
C/C1=C\CC[C@@]2(C)O[C@H]2[C@H]2OC(=O)[C@@H](CN(C)C)[C@@H]2CC1 | – | – | bioavailability [6]: 70%; bioavailability [7]: 70%
C=C1C(=O)O[C@H]2[C@H]1CC/C(COC(=O)Cn1cc(F)c(=O)n(Cc3ccc(F)c(F)c3)c1=O)=C\CC[C@@]1(C)O[C@@H]21 | 5.57 | 5.35 | –
C=C1C(=O)O[C@H]2[C@H]1CC/C(COC(=O)Cn1cc(F)c(=O)n(Cc3ccc(Br)cc3)c1=O)=C\CC[C@@]1(C)O[C@@H]21 | 5.57 | 5.49 | –
C=C1C(=O)O[C@H]2[C@H]1CC/C(COC(=O)Cn1cc(F)c(=O)[nH]c1=O)=C\CC[C@@]1(C)O[C@@H]21 | < 4.70 | < 4.70 | –
C=C1C(=O)O[C@H]2[C@H]1CC/C(COC(=O)Cn1cc(F)c(=O)n(C)c1=O)=C\CC[C@@]1(C)O[C@@H]21 | 5.03 | 4.93 | –
